Molecules are shown by their SMILES. Where only a bound is given, the exact number is not on record here.

Drawing on ChEMBL document CHEMBL1142287, “Anti-Pneumocystis carinii and antiplasmodial activities of primaquine-derived imidazolidin-4-ones” (Bioorg Med Chem Lett, 2008), this text covers IC50 and half-life for 15 compounds.

In one data set the test system is Pneumocystis carinii. Kind of data set: Antimicrobial activity against Pneumocystis carinii assessed as ATP levels after 72 hrs by luciferase assay. It counts as functional, organism-based. A digest of the protocol: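 P. carinii organism preparations screened before use for microbial contamination, ATP content, karyotype and host cell content. Compounds incubated with organisms for 72 h, then ATP measured as relative light units. Each concentration tested in triplicate wells and averaged, with triplicate runs using separate organism isolation batches. Activity averaged from at least three determinations.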

For a further data set, the system named is Plasmodium falciparum. Kind of data set: Antiplasmodial activity against chloroquine-resistant Plasmodium falciparum W2. It counts as functional, organism-based. A digest of the protocol:
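Parasite development assay against P. falciparum W2, run by the authors' earlier method. Values in μM, each the average of at least three determinations.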

Data set [1] is described as follows: Half life of hydrolysis in buffer at pH 7.4. The class given is ADME. A digest of the protocol: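 Hydrolytic stability followed in pH 7.4 buffer at 37 °C; half-life derived from the decay.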

What is called IC50 is the concentration at which inhibition is half-maximal. For the compound `COc1cc(NC(C)CCCN2C(=O)[C@H](Cc3ccccc3)NC2(C)C)c2ncccc2c1` (some centres not stated), the IC50 is 32 µM in the data set with Pneumocystis carinii (Pneumocystis carinii, 72 h) and over 50 µM with Plasmodium falciparum.
As a reminder, the half-life is the time needed for the level to fall by half in the phase considered. A higher half-life goes with slow decline. For `COc1cc(NC(C)CCCN2C(=O)[C@H](C(C)C)NC23CCCCCC3)c2ncccc2c1` (some centres not stated), the IC50 in the data set on Pneumocystis carinii (Pneumocystis carinii, 72 h) is 6 µM; in the data set on Plasmodium falciparum, 8.89 µM. The half-life in data set [1] was over 240 h.
In the case of `COc1cc(NC(C)CCCN2C(=O)[C@H](C(C)C)NC23CCCCC3)c2ncccc2c1` (some centres not stated), the IC50 with Pneumocystis carinii (Pneumocystis carinii, 72 h) was 26 µM; in the data set with Plasmodium falciparum, over 50 µM.
Turning to `COc1cc(NC(C)CCCN2C(=O)[C@H](C(C)C)NC23CCCC3)c2ncccc2c1` (some centres not stated), the half-maximal inhibitory concentration (IC50) was 23 µM in the data set on Pneumocystis carinii (Pneumocystis carinii, 72 h) and over 50 µM in the data set on Plasmodium falciparum.
`COc1cc(NC(C)CCCN2C(=O)[C@H](Cc3ccccc3)NC23CCCC3)c2ncccc2c1` (some centres not stated): the IC50 was 12 µM in the data set with Pneumocystis carinii (Pneumocystis carinii, 72 h) and over 50 µM in the data set on Plasmodium falciparum.
`COc1cc(NC(C)CCCN2C(=O)[C@H](C)NC2(C)C)c2ncccc2c1` (some centres not stated): the IC50 is 226 µM with Pneumocystis carinii (Pneumocystis carinii, 72 h) and over 50 µM in the data set on Plasmodium falciparum.
Turning to `COc1cc(NC(C)CCCN2C(=O)[C@H](CC(C)C)NC23CCCCCC3)c2ncccc2c1` (some centres not stated), the IC50 is 4.1 µM in the data set on Pneumocystis carinii (Pneumocystis carinii, 72 h) and 2.63 µM with Plasmodium falciparum.
Consider `COc1cc(NC(C)CCCN2C(=O)[C@H](C)NC23CCC(C)CC3)c2ncccc2c1` (some centres not stated), for which the IC50 in the data set on Pneumocystis carinii (Pneumocystis carinii, 72 h) was determined as 23 µM.
For the compound `COc1cc(NC(C)CCCN2C(=O)CNC23CCCCC3)c2ncccc2c1` (configuration not stated), the IC50 in the data set with Pneumocystis carinii (Pneumocystis carinii, 72 h) was 43 µM; in the data set with Plasmodium falciparum, over 50 µM.
On the same counts, the results for `COc1cc(NC(C)CCCN2C(=O)[C@H](C)NC23CCCCCC3)c2ncccc2c1` (some centres not stated) are 1.9 µM and 2.42 µM.
Regarding `COc1cc(NC(C)CCCN2C(=O)CNC2(C)C)c2ncccc2c1` (configuration not stated), the IC50 in the data set with Pneumocystis carinii (Pneumocystis carinii, 72 h) is 23 µM; with Plasmodium falciparum it was 9.08 µM.
Take `COc1cc(NC(C)CCCN2C(=O)[C@H](C(C)C)NC2(C)C)c2ncccc2c1` (some centres not stated): the IC50 in the data set with Pneumocystis carinii (Pneumocystis carinii, 72 h) is 40 µM; in the data set on Plasmodium falciparum, over 50 µM.
`COc1cc(NC(C)CCCN2C(=O)C(Cc3ccccc3)NC2c2ccccc2C)c2ncccc2c1` (stereo in doubt; 2m1): the IC50 in the data set with Pneumocystis carinii is 21 µM.
Turning to `COc1cc(NC(C)CCCN2C(=O)C(Cc3ccccc3)NC2c2ccccc2C)c2ncccc2c1` (stereo in doubt; 2m2), in the data set with Pneumocystis carinii (Pneumocystis carinii, 72 h), the IC50 was 13 µM.
Regarding `COc1cc(NC(C)CCCN)c2ncccc2c1` (configuration not stated) [PRIMAQUINE], the IC50 in the data set on Pneumocystis carinii (Pneumocystis carinii, 72 h) is 2.5 µM.
